Compound activity (PubChem BioAssay)
Only some compounds are listed: those with a hit (about 2.3% of all), similar ones and a draw of the others.
TRPC4 act: opens the mouse TRPC4 cation channel; 310,000 compounds, 0.49% hits; HEK293 TRPC4beta/mu-opioid, Fluo4 calcium fluorescence; stronger effect = higher value; B-score at 10 µM; Q9QUQ5;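 active = B-score above 5 SD of library B-scores, and initial fluorescence ratio not above library mean plus 5 SD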;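 note: positive B-score marks a calcium rise read as TRPC4 activation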
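System: HEK293 cells stably co-expressing mouse TRPC4beta and mu-opioid receptor; Schedule: Fluo4 dye loading 45 min at room temperature, 110 s recording; Detection: Fluo4 fluorescence, kinetic; Evaluation: B-scored integrated calcium fluorescence ratio; Controls: buffer (low) and maximal DAMGO (high).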
TRPC6 activator: activators of mouse TRPC6 channel; 310,000 compounds, 0.13% hits; AID 2550; Q61143; B-score at 10 µM; HEK293-TRPC6 membrane potential dye fluorescence; stronger effect = higher value;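 active = B-score of the integrated fluorescence ratio above library mean plus 3 SD, and starting fluorescence ratio within library mean plus 5 SD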;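 note: higher score means more depolarization so channel activation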
Target sequence (Q61143 whole entry, looked up): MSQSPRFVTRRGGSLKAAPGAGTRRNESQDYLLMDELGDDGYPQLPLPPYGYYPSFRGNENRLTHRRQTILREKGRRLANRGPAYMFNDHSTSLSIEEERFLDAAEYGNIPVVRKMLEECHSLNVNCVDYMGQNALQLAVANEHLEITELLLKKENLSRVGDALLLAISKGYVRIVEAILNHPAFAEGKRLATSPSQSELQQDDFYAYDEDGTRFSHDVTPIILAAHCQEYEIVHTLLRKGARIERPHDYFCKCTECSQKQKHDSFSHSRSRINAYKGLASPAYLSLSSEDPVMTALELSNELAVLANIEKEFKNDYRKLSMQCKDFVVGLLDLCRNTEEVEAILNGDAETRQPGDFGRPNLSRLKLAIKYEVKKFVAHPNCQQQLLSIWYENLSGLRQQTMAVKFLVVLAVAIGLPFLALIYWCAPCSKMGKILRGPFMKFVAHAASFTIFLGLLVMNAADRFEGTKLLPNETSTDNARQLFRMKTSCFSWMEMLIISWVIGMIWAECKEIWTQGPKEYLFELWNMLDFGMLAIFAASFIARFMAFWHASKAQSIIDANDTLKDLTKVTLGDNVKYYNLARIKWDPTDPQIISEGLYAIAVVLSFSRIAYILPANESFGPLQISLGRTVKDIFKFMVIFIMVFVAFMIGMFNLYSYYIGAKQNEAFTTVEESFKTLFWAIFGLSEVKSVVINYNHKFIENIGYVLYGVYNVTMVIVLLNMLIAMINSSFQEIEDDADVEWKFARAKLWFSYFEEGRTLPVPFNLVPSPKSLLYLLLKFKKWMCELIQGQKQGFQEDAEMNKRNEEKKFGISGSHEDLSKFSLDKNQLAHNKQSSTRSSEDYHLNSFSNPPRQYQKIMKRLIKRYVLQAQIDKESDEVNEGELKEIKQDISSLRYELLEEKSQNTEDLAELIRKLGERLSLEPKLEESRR
TRPC6 inhibitor: mouse TRPC6 channel inhibition; Q61143; HEK293-TRPC6, membrane potential dye, ACh-evoked depolarization; stronger effect = lower value; B-score at 10 µM; 310,000 compounds, 1.1% hits;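 active = B-score under library mean minus 3 SD, initial fluorescence not abnormally high, positive integrated signal ratio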;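 note: B-score derived from integrated fluorescence ratio over the kinetic read; more negative B-score means stronger inhibition of depolarization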
TRPC4 PAM: allosterically enhances the mouse TRPC4 cation channel; Q9QUQ5; HEK293 TRPC4beta/mu-opioid, DAMGO EC20, Fluo-4 Ca2+ flux; stronger effect = higher value; B-score at 10 µM; 310,000 compounds, 0.42% hits; AID 2227;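 active = B-score of calcium response area above 5 SD of library B-scores, with initial fluorescence ratio within 5 SD of library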;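 note: B-score of integrated fluorescence ratio over time as area under calcium response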
TRPC4 inh: TRPC4 (mouse) channel inhibition; HEK293 TRPC4beta/mu-opioid, DAMGO-evoked Fluo4 calcium flux; stronger effect = lower value; B-score at 10 µM; 300,000 compounds, 0.39% hits; AID 2247;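 active = B-score over 3 SD under the library average, no early fluorescence shift, positive overall ratio signal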
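Material: HEK293 cells with stable TRPC4beta plus mu-opioid receptor expression; probe or stimulus: DAMGO in two steps, submaximal then maximal; technique: Fluo4 calcium fluorescence by kinetic imaging, 5 s 1 Hz baseline; measure: integrated fluorescence ratio relative to baseline, converted to per-well B score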
Active calls of the source: *.

Results for O=S(=O)(c1ccccc1)N1CCN(c2ccnc3cc(Cl)ccc23)CC1 ?
TRPC4 act: inactive; TRPC6 activator: inactive; TRPC6 inhibitor: inactive; TRPC4 PAM: 13*; TRPC4 inh: inactive

What do the screens show for `Cc1nc(NCc2ccccn2)c2ccccc2n1`?
TRPC4 act: inactive; TRPC6 activator: inactive; TRPC6 inhibitor: inactive; TRPC4 PAM: inactive; TRPC4 inh: inactive

Results for CC(=O)c1ccc(NC(=O)CCC(=O)N2CC(C)Oc3ccc(C)cc32)cc1 (centres undefined) ?
TRPC4 act: inactive; TRPC6 activator: inactive; TRPC6 inhibitor: inactive; TRPC4 PAM: inactive; TRPC4 inh: inactive

Results for COC(=O)[C@@]12CCCN1[C@H](c1ccc(-c3ccccc3)cc1)[C@@H]1C(=O)N(C)C(=O)[C@@H]12 ?
TRPC4 act: inactive; TRPC6 activator: inactive; TRPC6 inhibitor: inactive; TRPC4 PAM: inactive; TRPC4 inh: inactive

How did O=C(NCc1ccccc1)c1ncn[nH]1 do in these assays?
TRPC4 act: inactive; TRPC6 activator: inactive; TRPC6 inhibitor: inactive; TRPC4 PAM: inactive; TRPC4 inh: inactive

What do the screens show for `CCN(CC)CCN(C(=O)CN1C(=O)c2ccccc2C1=O)c1nc2cc3c(cc2s1)OCO3`?
TRPC4 act: inactive; TRPC6 activator: inactive; TRPC6 inhibitor: -8.7*; TRPC4 PAM: inactive; TRPC4 inh: inactive

What do the screens show for `CCn1c(SCC(=O)c2cc(C)n(CC3CCCO3)c2C)nc2ccccc21` (centres undefined)?
TRPC4 act: 200*; TRPC6 activator: inactive; TRPC6 inhibitor: inactive; TRPC4 PAM: inactive; TRPC4 inh: -7*

Results for CCCCN(CC)CCNc1c(N2CCN(C(=O)OCC)CC2)c(=O)c1=O ?
TRPC4 act: 124*; TRPC6 activator: inactive; TRPC6 inhibitor: inactive; TRPC4 PAM: inactive

How did COc1ccc(C(O)(C(C)C)C(CN2CCOCC2)c2ccc(Cl)cc2)cc1 (centres undefined) do in these assays?
TRPC4 act: inactive; TRPC6 activator: inactive; TRPC6 inhibitor: inactive; TRPC4 PAM: 12*; TRPC4 inh: inactive

How did CC(=O)[C@@H]1[C@@H]2C(=O)N(c3ccc(F)c(Cl)c3)C(=O)[C@@H]2C2c3ccccc3C=CN21 (some centres undefined) do in these assays?
TRPC4 act: inactive; TRPC6 activator: inactive; TRPC6 inhibitor: inactive; TRPC4 PAM: inactive; TRPC4 inh: -7*

How did N#CC(C#N)=C(Nc1ccc(F)cc1)SCc1cccc(Br)c1 do in these assays?
TRPC4 act: inactive; TRPC6 activator: inactive; TRPC6 inhibitor: inactive; TRPC4 PAM: inactive; TRPC4 inh: inactive

What do the screens show for `COc1cc(CNC(=O)c2cc3ccccc3oc2=O)cc(OC)c1OC`?
TRPC4 act: inactive; TRPC6 activator: inactive; TRPC6 inhibitor: inactive; TRPC4 PAM: inactive; TRPC4 inh: inactive

What do the screens show for `CN(C)c1ccc(-c2nc3ccccn3c2/N=C/c2ccc(Br)cc2)cc1`?
TRPC4 act: inactive; TRPC6 activator: inactive; TRPC6 inhibitor: inactive; TRPC4 PAM: inactive; TRPC4 inh: inactive

Results for CCCCN(CCCC)C(=O)c1nsnc1-c1ccccc1O ?
TRPC4 act: inactive; TRPC6 activator: inactive; TRPC6 inhibitor: inactive; TRPC4 PAM: inactive; TRPC4 inh: inactive

Results for CC1CCN(CCc2nc3cc(NS(=O)(=O)c4ccc(F)cc4)ccc3n2C)CC1 ?
TRPC4 act: inactive; TRPC6 activator: inactive; TRPC6 inhibitor: inactive; TRPC4 PAM: 15*; TRPC4 inh: inactive

Results for Cc1cc(OCCN2CCCCC2)nc2ccccc12 ?
TRPC4 act: inactive; TRPC6 activator: inactive; TRPC6 inhibitor: inactive; TRPC4 PAM: 17*; TRPC4 inh: inactive

Results for CCCCn1c(N)c(N(CC(C)C)C(=O)c2ccc(C)c(S(=O)(=O)N3CCCCC3)c2)c(=O)[nH]c1=O ?
TRPC4 act: inactive; TRPC6 activator: inactive; TRPC6 inhibitor: inactive; TRPC4 PAM: inactive; TRPC4 inh: inactive

How did COc1ccc(N(C(=O)c2snc(C(N)=O)c2N)C(C(=O)NC2CCCC2)c2cccs2)c(OC)c1 (centres undefined) do in these assays?
TRPC4 act: inactive; TRPC6 activator: inactive; TRPC6 inhibitor: inactive; TRPC4 PAM: inactive; TRPC4 inh: inactive

Results for CCn1c2ccccc2c2cc(NC(=O)CN3CCCC3)ccc21 ?
TRPC4 act: inactive; TRPC6 activator: inactive; TRPC6 inhibitor: inactive; TRPC4 PAM: 28*; TRPC4 inh: inactive

How did Cc1ccc(C)c(-c2ccc(=O)n(Cc3ccc(F)cc3Cl)n2)c1 do in these assays?
TRPC4 act: inactive; TRPC6 activator: inactive; TRPC6 inhibitor: inactive; TRPC4 PAM: 13*; TRPC4 inh: inactive

Results for CCOc1ccc(OCc2ccc(C(=O)NCc3ccncc3)o2)cc1 ?
TRPC4 act: inactive; TRPC6 activator: inactive; TRPC6 inhibitor: inactive; TRPC4 PAM: inactive; TRPC4 inh: inactive

What do the screens show for `CC(=O)O[C@]1(C(C)=O)CC[C@H]2[C@@H]3C[C@H](C)C4=CC(=O)CC[C@]4(C)[C@H]3CC[C@@]21C`?
TRPC4 act: inactive; TRPC6 activator: inactive; TRPC6 inhibitor: inactive; TRPC4 PAM: inactive; TRPC4 inh: inactive

What do the screens show for `O=C(/C=C/c1ccc(S(=O)(=O)N2CCOCC2)cc1)NC(=S)Nc1ccc(N2CCOCC2)cc1`?
TRPC4 act: inactive; TRPC6 activator: inactive; TRPC6 inhibitor: inactive; TRPC4 PAM: 12*; TRPC4 inh: inactive

How did O=C(NC1CC1)C1=C[C@H](C2CCCCC2)C[C@H](OCc2ccc(CO)cc2)O1 do in these assays?
TRPC4 act: 249*; TRPC6 activator: inactive; TRPC6 inhibitor: inactive; TRPC4 PAM: inactive; TRPC4 inh: -6*

Results for COc1ccc(CCN(C)C(=O)C2CCCN(C3CCN(Cc4ccccc4)CC3)C2)cc1OC (centres undefined) ?
TRPC4 act: 131*; TRPC6 activator: inactive; TRPC6 inhibitor: inactive; TRPC4 PAM: inactive; TRPC4 inh: inactive

Results for COc1ccc(N(C)S(=O)(=O)c2cccc(C(=O)NCC(c3cccs3)N(C)C)c2)cc1 (centres undefined) ?
TRPC4 act: inactive; TRPC6 activator: inactive; TRPC6 inhibitor: inactive; TRPC4 PAM: inactive; TRPC4 inh: -6*

Results for O=S(=O)(c1ccccc1)c1nnn2c1nc(NC1CCN(Cc3ccccc3)CC1)c1cc(Cl)ccc12 ?
TRPC4 act: 148*; TRPC6 activator: inactive; TRPC6 inhibitor: inactive; TRPC4 PAM: inactive; TRPC4 inh: -6*

How did Cc1cc(C)n(-c2ccc(NC(=O)C3CCCCN3C(=O)c3sccc3C)cc2)n1 (centres undefined) do in these assays?
TRPC4 act: inactive; TRPC6 activator: inactive; TRPC6 inhibitor: inactive; TRPC4 PAM: inactive; TRPC4 inh: inactive
